The record followed here is PubChem BioAssay.

Active and inactive are the calls of the source.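 The calls were made as follows, unless noted: active = visually confirmed hit in the image check and inhibition above 20%; inconclusive = visually confirmed hit but inhibition not above 20%; inactive = no visual hit in the image check.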

The nature of experiment [1]: inhibitors of TNFa-induced NFkB p65 translocation, primary screen, imaging, HUVEC, MLSMR starter and 10KST1 sets (AID 438;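 active = inhibition above 20% together with a positive visual image hit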;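 also: compound added about 3h40 before a 20 min TNFalpha stimulation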;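 as to inhibition: signal is the nuclear over cytoplasmic p65 intensity ratio per well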). The note with it: HUVEC TNFa-induced p65 nuclear translocation; cell count: measured here: nuclei count (cytotoxicity indicator), at 2.08 µM; inhibition: at 2 µM, stronger effect = higher value, 0% TNFa-plus-vehicle, 100% no-TNFa wells.
Experiment [2] can be described thus: endothelial E-selectin expression blockers – imaging, HUVEC, immunofluorescence, MLSMR starter and 10KST1 sets, primary screen (AID 487).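 As to inhibition: signal is fraction of cell area covered by stained E-selectin grains.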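 As to nuclei count: 100% = median nuclei count of all wells on the same plate.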 The note with it: HUVEC TNFalpha-induced E-selectin immunofluorescence imaging, at 2 µM; inhibition: stronger effect = higher value; nuclei count: measured here: cell number, toxicity.
Experiment [3] in a line: Primary imaging screen for DUSP6 inhibitors that restore phospho-Erk in transfected HeLa cells, chemical complementation (AID 609;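 active = compounds giving at least 50% inhibition in the cell-based MKP-3 phosphatase rescue imaging test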;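 as to inhibition: phospho-Erk level distribution per well compared with pooled transfected vehicle control wells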). The note with it: HeLa MKP-3 transfected, phospho-Erk imaging KS statistic, at 10 µM, cells stimulated with TPA for 15 min.
Experiment [4] concerns the target Dual specificity protein phosphatase 6 (Homo sapiens) (UniProt Q16828). The description is as above. As to conditions: HeLa MKP-3 transfected, phospho-Erk imaging KS statistic; at 10 µM; stronger effect = higher value; cells stimulated with TPA for 15 min.
For experiment [5], the target named is Voltage-gated potassium channel subunit beta-2 (Rattus norvegicus) (UniProt P62483). In words: inhibitors of rat Kvbeta2 reductase activity – biochemical, NADPH fluorescence, primary screen (AID 622;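 active = fluorescence slope higher than the sample average by over 3 SD, cut at about -0.22 in these data, passing the limit was not always enough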;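 also: slope of raw intensity against log time taken from 70 to 1610 s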). As to conditions: recombinant KvBeta, 4-cyanobenzaldehyde reduction, at 10 µM, stronger effect = higher value.
Chain of Voltage-gated potassium channel subunit beta-2 (Rattus norvegicus) (P62483 whole entry, looked up): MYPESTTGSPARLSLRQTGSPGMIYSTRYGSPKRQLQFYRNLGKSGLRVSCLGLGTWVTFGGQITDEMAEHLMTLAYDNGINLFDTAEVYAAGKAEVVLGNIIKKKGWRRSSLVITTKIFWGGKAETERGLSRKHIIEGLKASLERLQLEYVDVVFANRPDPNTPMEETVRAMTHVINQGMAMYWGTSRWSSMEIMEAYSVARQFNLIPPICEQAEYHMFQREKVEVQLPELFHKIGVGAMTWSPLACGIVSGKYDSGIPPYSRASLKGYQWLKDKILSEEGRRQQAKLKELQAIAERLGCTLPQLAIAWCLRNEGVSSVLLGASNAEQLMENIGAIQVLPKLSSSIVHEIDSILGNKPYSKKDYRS
For experiment [6] the target is unchanged. In words: enhancers of rat Kvbeta2 NADPH turnover – biochemical, NADPH fluorescence, primary screen (AID 623;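 active = NADPH fluorescence slope more negative than the mean of all samples by about 3 SD, 99.7% confidence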;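 also: fluorescence intensity change per second fitted from 20 to 320 s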). The note with it: Recombinant KvBeta, NADPH fluorescence decrease slope, 10 min; at 10 µM; stronger effect = lower value.
The target in experiment [7] is Muscarinic acetylcholine receptor M4 (Homo sapiens) (UniProt P08173). In words: M4-linked GIRK flux change, two-sided – cell-based, HEK293 M4/GIRK, thallium flux, BTC-AM, M4 allosteric agonist project, primary screen (AID 625;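 active = fluorescence slope after compound addition differing from the mean of all tested samples at 99.7% confidence, mostly higher but some lower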;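 also: thallium influx through GIRK channels coupled to M4 in HEK293 cells with BTC-AM dye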). The note with it: at 10 µM, actives lie on both sides. In outline: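 System: HEK293 cells with M4 receptor and GIRK channels | Incubation: Cells overnight at 37 °C, BTC-AM loading 1 h, reads 2 min total | Technique: Kinetic BTC-AM fluorescence sampled at 1 Hz, 10 s pre-addition baseline | Measure: Post-addition slope, 15–24 s, of baseline-normalized fluorescence | Control set: Carbachol positive, DMSO negative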
Chain of Muscarinic acetylcholine receptor M4 (Homo sapiens) (P08173 whole entry, looked up): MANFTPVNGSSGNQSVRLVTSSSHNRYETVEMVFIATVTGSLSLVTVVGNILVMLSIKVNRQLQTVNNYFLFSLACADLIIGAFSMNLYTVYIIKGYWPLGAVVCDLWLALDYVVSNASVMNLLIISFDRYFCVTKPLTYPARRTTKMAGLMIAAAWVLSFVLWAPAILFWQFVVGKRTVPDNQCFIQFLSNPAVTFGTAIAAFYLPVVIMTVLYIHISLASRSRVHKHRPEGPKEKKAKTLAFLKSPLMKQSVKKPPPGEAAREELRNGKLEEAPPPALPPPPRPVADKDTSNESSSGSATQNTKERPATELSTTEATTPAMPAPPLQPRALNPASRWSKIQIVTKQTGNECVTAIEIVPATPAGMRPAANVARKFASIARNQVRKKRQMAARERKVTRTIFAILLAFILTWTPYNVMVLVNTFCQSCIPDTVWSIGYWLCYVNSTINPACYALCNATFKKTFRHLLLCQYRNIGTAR

The nature of experiment [8]: inhibitors of larval lipid processing in zebrafish, primary screen, whole organism, PED6 fluorescence, gall bladder and intestine (AID 686;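 active = a full or partial loss of lipid-probe fluorescence in the fish gall bladder, intestine or both, judged by eye; inactive = no fluorescence loss, or compound toxic to the fish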;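 also: larvae 5 to 7 days old with five fish per well; signal comes from phospholipase A2 cleavage of quenched PED6 carried via bile; overnight exposure to compound and PED6 before scoring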). As to conditions: Zebrafish larvae PED6 lipid processing, fluorescence scoring; screened at 20 µM (by protocol). The procedure, abridged: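 Test system – live zebrafish larvae aged 5-7 days, whole organism · Buffer or medium – E3 fish medium · Reagent – quenched phospholipase substrate PED6, 100 nM final, ingested by larvae · Doses – 20 µM single dose · Incubation – overnight compound and PED6 incubation · Technique – visual fluorescence microscopy scoring of gall bladder, gut · Read-out basis – visual per-well fluorescence inhibition score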

Experiment [9] in a line: loss of swimming-algae plug formation – whole organism, Chlamydomonas reinhardtii, WT vs cilia-less mutant, absorbance, 96-well, primary screen (AID 463189;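 active = inhibition at or above 50% relative to wild type and mutant plate controls; inactive = inhibition below 50%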;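 also: 0% = wild type cc124 cells in DMSO and 100% = ciliumless bld1 mutant cells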). As to conditions: Chlamydomonas reinhardtii gravitaxis, OD600 absorbance, 2 days; at 10 µM; stronger effect = higher value.
[10] abbreviates: measured here: cell density z-score.
Where [11] appears, read: measured here: nuclear c-Myc green intensity z-score.
[12] abbreviates: measured here: nuclear pErk red intensity z-score, stronger effect = higher value.

Chain of Dual specificity protein phosphatase 6 (Homo sapiens) (Q16828 whole entry, looked up): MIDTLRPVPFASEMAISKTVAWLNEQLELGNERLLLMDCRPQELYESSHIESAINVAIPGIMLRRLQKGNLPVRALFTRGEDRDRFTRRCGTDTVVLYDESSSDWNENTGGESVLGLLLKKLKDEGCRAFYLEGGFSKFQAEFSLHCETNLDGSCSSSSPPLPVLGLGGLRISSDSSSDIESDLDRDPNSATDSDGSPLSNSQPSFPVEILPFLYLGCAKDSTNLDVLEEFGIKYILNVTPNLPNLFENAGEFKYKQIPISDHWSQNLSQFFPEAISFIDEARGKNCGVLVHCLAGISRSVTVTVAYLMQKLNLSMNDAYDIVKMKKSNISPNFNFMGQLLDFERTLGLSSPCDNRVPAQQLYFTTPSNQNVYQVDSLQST

`C=CCn1c(-c2ccc(OC)c(OC)c2)n[nH]c1=S`: the cell count in [1] amounted to 515. Further, the inhibition in experiment [1] was -3.9% (inactive); in experiment [2], 9.4% (inactive); in [4] it was 5.95% (inactive); in experiment [9] it was 30.5% (inactive). Besides, the nuclei count in experiment [2] was 150%. The z-score is 0.455 in experiment [3] (setting [10]), -1.23 in experiment [3] (setting [11]) and -0.521 in experiment [3] (setting [12]). In addition, the fluorescence slope is -0.338 (inactive) in experiment [5] and 0.00705 (inactive) in experiment [7]. Moreover, the NADPH fluorescence slope in experiment [6] was -3.6e-05 (inactive). The compound was called inactive in experiment [8].
Turning to `O=c1c2sc3nc(N4CCOCC4)c4c(c3c2ncn1Cc1ccco1)CCCC4`, the cell count in experiment [1] amounted to 502. Besides, the inhibition is 2.3% (inactive) in experiment [1], -62.8% (inactive) in experiment [2], 21.8% (inactive) in [4] and 30% (inactive) in experiment [9]. The same compound displayed a nuclei count in [2] of 143%. In addition, the z-score is -0.769 in [3] (setting [10]), -0.213 in [3] (setting [11]) and 0.589 in [3] (setting [12]). Also, the fluorescence slope in experiment [5] is -0.369 (inactive); in experiment [7], 0.00575 (inactive). Moreover, the NADPH fluorescence slope in experiment [6] is -1.9e-05 (inactive). In experiment [8], the compound was called inactive.
In the case of `O=C(NCCC1=CCCCC1)c1ccc(=O)oc1`, the cell count in experiment [1] was determined as 670. Further, the inhibition in [1] was -1.4% (inactive); in experiment [2], 33.5% (inactive); in [4], -2.29% (inactive); in experiment [9], 20.7% (inactive). Also, the nuclei count in experiment [2] was 163%. Besides, the z-score in experiment [3] (setting [10]) is -0.394; in [3] (setting [11]) it was -0.165; in [3] (setting [12]), 0.265. Also, the fluorescence slope in [5] was -0.448 (inactive); in experiment [7], 0.00522 (inactive). For the same compound, the NADPH fluorescence slope in experiment [6] is -0.000197 (inactive). The compound was classed as inactive in [8].
`CCC(=O)Nc1ccc(-c2nnc(-c3ccccc3)o2)cc1`: in [1], the cell count was found to be 647. Moreover, the inhibition in experiment [1] is 1.6% (inactive); in [2], 18.6% (inactive); in experiment [4], 1.63% (inactive); in [9], 30.3% (inactive). Besides, the nuclei count in experiment [2] stood at 89.6%. The z-score in experiment [3] (setting [10]) is 1.36; in experiment [3] (setting [11]) it was -0.514; in [3] (setting [12]) it was 1.06. Also, the fluorescence slope in experiment [5] was -0.444 (inactive); in experiment [7] it was 0.00653 (inactive). Further, the NADPH fluorescence slope in [6] was -8.1e-05 (inactive). The result in experiment [8] was inactive.
`CCC(NC(=O)NC1=NCCS1)(C(F)(F)F)C(F)(F)F`: the cell count in [1] was found to be 772. The inhibition was 2.9% (inactive) in experiment [1], -60% (inactive) in [2], 20.2% (inactive) in experiment [4] and -2.29% (inactive) in [9]. The nuclei count in experiment [2] was determined as 150%. Moreover, the z-score in [3] (setting [10]) is 0.622; in experiment [3] (setting [11]) it was -0.646; in experiment [3] (setting [12]), 0.179. Also, the fluorescence slope in experiment [5] is -0.433 (inactive); in [7] it was 0.00527 (inactive). Besides, in experiment [6], the NADPH fluorescence slope was -7.2e-05 (inactive). In addition, in experiment [8], the compound was called inactive.
As to `COc1ccccc1C1/C(=C(/O)c2ccc(C)cc2)C(=O)C(=O)N1CCN1CCOCC1` (stereo unspecified), in [1], the cell count was found to be 652. The inhibition is -11.9% (inactive) in experiment [1], -32.2% (inactive) in [2], -2.09% (inactive) in [4] and 0.641% (inactive) in [9]. This compound also came in with a nuclei count in experiment [2] of 133%. The z-score in experiment [3] (setting [10]) was -0.486; in [3] (setting [11]) it was -0.67; in [3] (setting [12]), 0.136. The fluorescence slope is -0.506 (inactive) in [5] and 0.0067 (inactive) in experiment [7]. Moreover, the NADPH fluorescence slope in experiment [6] was -4e-05 (inactive). In addition, the compound was classed as inactive in experiment [8].
With `C=CCNc1nc(NCc2ccccc2)c(C#N)c2c1CN(C)CC2`, the cell count in experiment [1] is 592. Moreover, the inhibition in experiment [1] was -6.3% (inactive); in [2], -14.9% (inactive); in [4], -2.09% (inactive); in [9], 21.1% (inactive). This compound also returned a nuclei count in experiment [2] of 156%. The z-score in [3] (setting [10]) was 0.516; in [3] (setting [11]), -0.0927; in experiment [3] (setting [12]), 0.356. Besides, the fluorescence slope was -0.407 (inactive) in experiment [5] and 0.00402 (inactive) in [7]. Further, the NADPH fluorescence slope in experiment [6] was -5.5e-05 (inactive). Further, in experiment [8], the compound was classed as inactive.

The inhibition is the relative decrease from the control value, in per cent.
